Experiment [1] deals with Botrytis cinerea. Put plainly: Fungicidal activity against Botryotinia fuckeliana assessed as growth inhibition at 100 uM after 72 hr by microbioassay. Type of experiment: functional. The note with it: read-out: GI. In short, it runs like this:
(§1)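 Botrytis cinerea tested in a 96-well dose-response microbioassay alongside other fungal strains, after compounds were first screened by TLC bioautography against C. fragariae. Three concentrations were used (1.0, 10.0, 100.0 μM), with captan as positive standard. Growth inhibition was read 72 h after treatment.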

For experiment [2], the system named is Colletotrichum fragariae. In words: Antifungal activity against Colletotrichum fragariae by TLC bioautography. Format: functional, organism-based.
Experiment [3] relates to Agrostis stolonifera. Put plainly: Phytotoxic activity against Agrostis stolonifera var. Penncross at 0.1 to 1000 uM. Type of experiment: functional, organism-based. The method, boiled down:
(§2)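 Germination phytotoxicity assay on lettuce (Lactuca sativa cv. Iceberg, dicot) and bent grass (Agrostis stolonifera cv. Pencross, monocot), with compounds tested across 0.1-1000 μM. Inhibition was scored visually on a 1-5 scale, where 1 is no inhibition and 5 is complete inhibition of germination.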

In experiment [4] the test system is Lactuca sativa. In words: Phytotoxic activity against Lettuce cv. Iceberg (lettuce) at 0.1 to 1000 uM. Type of experiment: functional, organism-based. In short, it runs like this: as §2
The subject of experiment [5] is Cucumis sativus. Put plainly: Phytotoxic activity against Cucumis sativus (cucumber) cotyledon disks assessed as electrolyte leakage. Format: functional, organism-based.
Experiment [6] deals with Botrytis cinerea. Put plainly: Fungicidal activity against Botryotinia fuckeliana assessed as growth inhibition at 10 to 100 uM after 72 hr by microbioassay. Type of experiment: functional, organism-based. In short, it runs like this: as §1

This is an account of results in ChEMBL document CHEMBL3045750, “New class of algicidal compounds and fungicidal activities derived from a chromene amide of Amyris texana” (2010).

The source made the active and inactive calls. The calls are words filed in the database; no cut-off is given here. A value given as a limit tells only on which side of the number the result lay.

`CC1(C)C=Cc2ccc(CO)cc2O1`: the inhibition of growth at 100 µM in experiment [1] is > 50%. For the same compound, the outcome in experiment [2] was Active.

With `CC(C)NCc1cccc2c1C=CC(C)(C)O2`, the result in experiment [2], in experiment [3] and in experiment [4] was inactive.

For the compound `COC(=O)c1cccc2c1C=CC(C)(C)O2`, the inhibition of growth at 100 µM in experiment [1] was > 50%. In addition, the outcome in experiment [2] was Active.

Consider `CC1(C)C=Cc2cc(CO)ccc2O1` [EULATACHROMENE], for which, in experiment [1], the inhibition of growth at 100 µM is 30%. Further, in experiment [5], the result was inactive. The result in experiment [2] was Active.

For `CCOC(=O)Cc1cc2c(c(OC)c1)OC(C)(C)C=C2`, the outcome in experiment [2] was Active.

Consider `O=C1C2CC=CCC2C(=O)N1SC(Cl)(Cl)Cl` (stereo unspecified), for which, in experiment [6], the “growth inhibition (GI)” value was “Active”.

`CC1(C)C=Cc2cc(CCO)ccc2O1`: the inhibition of growth at 100 µM in experiment [1] was > 50%. The result in experiment [5], in experiment [3] and in experiment [4] was inactive. Also, the result in experiment [2] was Active.

For `COc1cc(CCO)cc2c1OC(C)(C)C=C2`, the result in experiment [2] was Active.

Regarding `C#CC(C)(C)Oc1cccc(C(=O)OC)c1`, the result in experiment [2] was Active.

For `CC1(C)C=Cc2cc(CCCO)ccc2O1`, in experiment [1], the inhibition of growth at 100 µM was > 50%. Moreover, the result in experiment [2] was Active.

For `C#CC(C)(C)Oc1ccc(CCC(=O)OC)cc1`, the result in experiment [2] was Active.

`CC(C)NCc1ccc2c(c1)C=CC(C)(C)O2`: the result in experiment [2], in experiment [3] and in experiment [4] was inactive.

Regarding `C#CC(C)(C)Oc1ccc(CC(=O)OC)cc1`, in experiment [2], the result was Active.

On to `COc1cc(CCNC(C)C)cc2c1OC(C)(C)C=C2`, for which the result in experiment [2], in experiment [3] and in experiment [4] was inactive.

Turning to `CC(C)NCCCc1ccc2c(c1)C=CC(C)(C)O2`, the outcome in experiment [2], in experiment [3] and in experiment [4] was inactive.

Turning to `CC1(C)C=Cc2cc(CCN)ccc2O1`, the outcome in experiment [2], in experiment [3] and in experiment [4] was inactive.

As to `C#CC(C)(C)Oc1ccc(C(=O)OC)cc1`, in experiment [2], the outcome was Active.

As to `CC(C)NCc1ccc2c(c1)OC(C)(C)C=C2`, the result in experiment [2], in experiment [3] and in experiment [4] was inactive.

Turning to `COC(=O)CCc1ccc(O)cc1`, in experiment [2], the outcome was Active.

For `CC1(C)C=Cc2c(CO)cccc2O1`, the outcome in experiment [2] was Active.

Turning to `COC(=O)CCc1ccc2c(c1)C=CC(C)(C)O2`, the result in experiment [2] was Active.

Consider `COC(=O)Cc1ccc2c(c1)C=CC(C)(C)O2`, for which, in experiment [1], the inhibition of growth at 100 µM stood at 30%. Further, the result in experiment [2] was Active. Moreover, the result in experiment [3] and in experiment [4] was inactive.

With `C#CC(C)(C)Oc1ccc(CC(=O)OCC)cc1OC`, the outcome in experiment [2] was Active.

As to `COC(=O)c1ccc2c(c1)OC(C)(C)C=C2`, the inhibition of growth at 100 µM in experiment [1] was > 50%. The outcome in experiment [2] was Active.

On to `CNCCc1ccc2c(c1)C=CC(C)(C)O2`, for which the result in experiment [2], in experiment [3] and in experiment [4] was inactive.

Take `CC(C)CC(=O)N(C)CCc1ccc2c(c1)C=CC(C)(C)O2`: in experiment [1], the inhibition of growth at 100 µM was determined as 80%. Further, the outcome in experiment [3] and in experiment [4] was inactive.

Regarding `COC(=O)c1ccc2c(c1)C=CC(C)(C)O2`, in experiment [1], the inhibition of growth at 100 µM is > 50%. Also, the result in experiment [2] was Active.

With `CC(C)NCCc1ccc2c(c1)C=CC(C)(C)O2`, the outcome in experiment [5], in experiment [2], in experiment [3] and in experiment [4] was inactive.
